Measured values from ChEMBL document CHEMBL5661981 (PLoS One, 2011).
Blank lines part the entries; values can stand above or below the compound they belong to. Active and inactive are the calls of the source. No cut-off for these calls is given here.

What was measured:
NIH3T3 = experiment: Antiproliferative activity against mouse NIH3T3 cells harboring EGFR T790M/L858R double mutant assessed as reduction in cell viability after 72 hrs by SRB assay; assay type: functional, cell-based; conditions: dose 0.19-6.25 µM
Outline: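 Parental NIH3T3 and laboratory-built NIH3T3 overexpressing EGFR T790M/L858R treated with indicated concentrations for 72 h; viability by sulforhodamine B; IC50 from three independent experiments.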

SK-OV-3 [1] = experiment: Antiproliferative activity against human SK-OV-3 cells transfected with EGFR siRNA assessed as reduction in cell viability at 1.25 to 6.25 uM after 72 hrs by SRB assay; assay type: functional, cell-based; conditions: dose 1.25-6.25 µM
Outline: (§1)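 SK-OV-3 cells transfected with siRNA (final 50 nmol/L; one ErbB2 pair, two independent EGFR pairs, plus control siRNA) using oligofectamine; drug added 48 h after transfection, growth measured by SRB. Three independent experiments; significance by t test.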

HO-8910 = experiment: Antitumor activity against human HO-8910 cells xenografted in nude mouse assessed as reduction in growth at 25 to 100 mg/kg, po administered twice daily for 21 days; assay type: functional, organism-based; conditions: dose 25-100 mg/kg, time 21.0 day
NCI-H23 = experiment: Antiproliferative activity against human NCI-H23 cells assessed as reduction in cell viability after 72 hrs by SRB assay; assay type: functional, cell-based; conditions: NCI-H23, 72 h
Outline: (§2)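 Cell lines from ATCC; exposed to indicated concentrations for 72 h and growth read by sulforhodamine B (SRB) assay; IC50 values derived.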

MDA-MB-468 = experiment: Antiproliferative activity against human MDA-MB-468 cells assessed as reduction in cell viability after 72 hrs by SRB assay; assay type: functional, cell-based; conditions: MDA-MB-468, 72 h; outline: as §2
SK-OV-3 [2] = experiment: Antitumor activity against human SK-OV-3 cells over expressing ErbB2 xenografted in nude mouse assessed as reduction in growth at 25 to 100 mg/kg, po administered twice daily for 7 days relative to control; assay type: functional; design: scale not given: the % may be the effect or the level left; conditions: dose 25-100 mg/kg, time 7 day
[3] = tested on: Epidermal growth factor receptor (Homo sapiens), P00533 [L858R,T790M]; conditions: NIH3T3, dose 1-100 nM, time 6.0 hrs
Epidermal growth factor receptor (Homo sapiens), P00533 [L858R,T790M], sequence (P00533 whole entry T790M/L858R, looked up): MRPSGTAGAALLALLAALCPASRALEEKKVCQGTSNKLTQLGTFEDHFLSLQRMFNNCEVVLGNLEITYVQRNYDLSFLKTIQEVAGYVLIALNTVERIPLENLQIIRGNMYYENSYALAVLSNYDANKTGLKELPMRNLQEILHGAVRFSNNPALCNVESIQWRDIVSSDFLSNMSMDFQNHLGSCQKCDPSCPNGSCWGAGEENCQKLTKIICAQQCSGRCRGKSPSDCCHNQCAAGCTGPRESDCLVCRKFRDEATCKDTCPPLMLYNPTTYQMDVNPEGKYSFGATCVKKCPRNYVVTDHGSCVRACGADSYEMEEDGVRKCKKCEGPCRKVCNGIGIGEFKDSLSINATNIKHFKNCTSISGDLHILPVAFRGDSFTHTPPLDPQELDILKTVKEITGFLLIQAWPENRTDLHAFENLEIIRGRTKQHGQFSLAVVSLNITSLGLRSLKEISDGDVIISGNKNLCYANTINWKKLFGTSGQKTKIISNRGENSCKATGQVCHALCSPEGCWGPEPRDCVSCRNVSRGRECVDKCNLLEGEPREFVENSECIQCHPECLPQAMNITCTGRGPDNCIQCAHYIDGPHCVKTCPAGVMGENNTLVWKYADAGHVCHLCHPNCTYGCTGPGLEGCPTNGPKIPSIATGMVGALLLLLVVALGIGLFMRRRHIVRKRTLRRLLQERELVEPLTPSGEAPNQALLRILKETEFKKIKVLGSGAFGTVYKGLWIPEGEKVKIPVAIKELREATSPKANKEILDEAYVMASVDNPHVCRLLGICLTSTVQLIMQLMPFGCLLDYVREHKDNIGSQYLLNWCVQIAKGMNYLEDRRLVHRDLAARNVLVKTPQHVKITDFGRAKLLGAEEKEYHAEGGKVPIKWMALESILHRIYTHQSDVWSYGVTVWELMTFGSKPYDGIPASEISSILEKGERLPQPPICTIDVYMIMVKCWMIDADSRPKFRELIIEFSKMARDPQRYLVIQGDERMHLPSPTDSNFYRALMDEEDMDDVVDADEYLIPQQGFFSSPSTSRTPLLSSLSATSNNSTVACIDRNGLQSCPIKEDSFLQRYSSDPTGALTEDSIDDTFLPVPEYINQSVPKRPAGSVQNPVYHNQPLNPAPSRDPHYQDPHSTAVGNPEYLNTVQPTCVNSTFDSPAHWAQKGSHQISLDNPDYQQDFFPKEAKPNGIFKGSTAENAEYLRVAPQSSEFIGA

[4] = Toxicity in nude mouse xenografted with human SK-OV-3 cells over expressing ErbB2 assessed as effect on body weight at 25 to 100 mg/kg, po administered twice daily for 28 days; assay type: organism-based; conditions: in vivo, 672 h, dose 25-100 mg/kg, time 28 day
SK-OV-3 [5] = experiment: Antiproliferative activity against human SK-OV-3 cells assessed as decrease in number of colony formation at 0.1 to 5 uM after 1 to 2 weeks by microscope analysis; assay type: functional, cell-based; conditions: dose 0.1-5 µM, time 1-2 weeks
Outline: (§3)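 Cells at 8000/mL exposed to drug in 1 mL 0.3% basal medium Eagle's agar with 10% FBS; kept 2 weeks at 37°C, 5% CO2. Average colony number counted and colonies photographed; mean of triplicate samples, SE bars, Student's test.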

A549 [6] = experiment: Antiproliferative activity against human A549 cells assessed as reduction in cell viability after 72 hrs by SRB assay; assay type: functional, cell-based; conditions: A549, 72 h; outline: as §2
[7] = tested on: Epidermal growth factor receptor (Homo sapiens), P00533 [L858R,T790M]; conditions: NCI-H1975, dose 10-100 nM, time 4.25 hrs
Mus musculus [8] = experiment: Antitumor activity against FVB-2/Nneu transgenic mouse breast cancer model assessed as reduction in tumor growth at 25 to 100 mg/kg, po administered twice daily for 11 days relative to control; assay type: functional; design: scale not given: the % may be the effect or the level left; conditions: dose 25-100 mg/kg, time 11 day
SK-OV-3 [9] = experiment: Antiproliferative activity against human SK-OV-3 cells transfected with ErbB2 siRNA assessed as reduction in cell viability at 1.25 to 6.25 uM after 72 hrs by SRB assay; assay type: functional, cell-based; conditions: dose 1.25-6.25 µM; outline: as §1
Mus musculus [10] = experiment: In vivo inhibition of EGFR phosphorylation in human SK-OV-3 cells over expressing ErbB2 xenografted in nude mouse at 100 mg/kg, po measured after 2 to 24 hrs by Western blot analysis; assay type: functional, organism-based; conditions: time lower 2.0 hrs, time upper […]
Outline: (§4)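 Nude mice bearing established SK-OV-3 tumors (~200 mm3) given a single 100 mg/kg dose; tumor extracts collected at indicated times and EGFR and ErbB2 phosphorylation assessed by immunoblotting.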

A549 [11] = experiment: Antiproliferative activity against human A549 cells assessed as decrease in number of colony formation at 0.1 to 5 uM after 1 to 2 weeks by microscope analysis; assay type: functional, cell-based; conditions: dose 0.1-5 µM, time 1-2 weeks; outline: as §3
Calu-3 [12] = experiment: Antitumor activity against human Calu-3 cells over expressing ErbB2 xenografted in nude mouse assessed as reduction in growth at 25 to 100 mg/kg, po administered twice daily for 21 days; assay type: functional, organism-based; conditions: dose 25-100 mg/kg, time 21.0 day
[13] = Toxicity in FVB-2/Nneu transgenic mouse breast cancer model assessed as decrease in body weight at 25 to 100 mg/kg, po administered twice daily for 21 days relative to control; assay type: organism-based; design: scale not given: the % may be the effect or the level left; conditions: in vivo, 504 h, dose 25-100 mg/kg, time 21 day
SK-OV-3 [14] = experiment: Antitumor activity against human SK-OV-3 cells over expressing ErbB2 xenografted in nude mouse assessed as reduction in growth at 25 to 100 mg/kg, po administered twice daily for 28 days; assay type: functional, organism-based; conditions: dose 25-100 mg/kg, time 28.0 day
Mus musculus [15] = experiment: Antitumor activity against FVB-2/Nneu transgenic mouse breast cancer model assessed as reduction in tumor growth at 25 to 100 mg/kg, po administered twice daily for 21 days; assay type: functional, organism-based; conditions: dose 25-100 mg/kg, time 21.0 day
[16] = tested on: Epidermal growth factor receptor (Homo sapiens), P00533 [L858R,T790M]; conditions: NCI-H1975, dose 10-100 nM, time 4.25 hrs; remark: listed apart in the source
SK-OV-3 [17] = experiment: Antiproliferative activity against human SK-OV-3 cells assessed as reduction in cell viability after 72 hrs by SRB assay; assay type: functional, cell-based; conditions: SK-OV-3, 72 h; outline: as §2
[18] = tested on: Epidermal growth factor receptor (Homo sapiens), P00533 [L858R,T790M]; conditions: NCI-H1975, dose 10-100 nM, time 4.25 hrs; remark: listed apart in the source
NCI-H1975 = experiment: Antiproliferative activity against human NCI-H1975 cells harboring EGFR T790M/L858R double mutant assessed as reduction in cell viability after 72 hrs by SRB assay; assay type: functional, cell-based; conditions: dose 0.19-6.25 µM; outline: as §2
A549 [19] = experiment: Antitumor activity against human A549 cells xenografted in nude mouse assessed as reduction in growth at 25 to 100 mg/kg, po administered twice daily for 32 days; assay type: functional, organism-based; conditions: dose 25-100 mg/kg, time 32.0 day
Mus musculus [20] = experiment: In vivo inhibition of ErbB2 phosphorylation in human SK-OV-3 cells over expressing ErbB2 xenografted in nude mouse at 100 mg/kg, po measured after 2 to 24 hrs by Western blot analysis; assay type: functional, organism-based; conditions: time lower 2.0 hrs, time upper […]; outline: as §4
Calu-3 [21] = experiment: Antitumor activity against human Calu-3 cells over expressing ErbB2 xenografted in nude mouse assessed as reduction in growth at 50 mg/kg, po administered twice daily for 28 days; assay type: functional, organism-based; conditions: time 28.0 day
SK-OV-3 [22] = experiment: Antitumor activity against human SK-OV-3 cells over expressing ErbB2 xenografted in nude mouse assessed as reduction in growth at 50 mg/kg, po administered twice daily for 28 days; assay type: functional, organism-based; conditions: time 28.0 day

- IC50 (NCI-H23): 6.2 µM
- IC50 (MDA-MB-468): 6.2 µM
- inhibition [3]: Active
- IC50 (A549 [6]): 6.2 µM
- inhibition [7]: Dose-Dependent Effect
- inhibition [16]: Dose-Dependent Effect
- IC50 (SK-OV-3 [17]): 6.2 µM
- inhibition [18]: Dose-Dependent Effect
Compound: C=CC(=O)Nc1ccc2ncnc(Nc3ccc(OCc4cccc(F)c4)c(Cl)c3)c2c1 [ALLITINIB]
- Activity (NIH3T3): Dose-Dependent Effect
- Activity (SK-OV-3 [1]): Active
- Activity (HO-8910): Active
- Activity (SK-OV-3 [2]): ~100%
- Activity [4]: Non-Toxic
- Activity (SK-OV-3 [5]): Active
- Activity (Mus musculus [8]): ~100%
- Activity (SK-OV-3 [9]): inactive
- inhibition (Mus musculus [10]): Active
- Activity (A549 [11]): Active
- Activity (Calu-3 [12]): Active
- Activity [13]: < 20%
- Activity (SK-OV-3 [14]): Active
- Activity (Mus musculus [15]): Active
- inhibition (NCI-H1975): Dose-Dependent Effect
- Activity (A549 [19]): Active
- inhibition (Mus musculus [20]): Active

Compound: CS(=O)(=O)CCNCc1ccc(-c2ccc3ncnc(Nc4ccc(OCc5cccc(F)c5)c(Cl)c4)c3c2)o1
- Activity (Calu-3 [21]): Active
- Activity (SK-OV-3 [22]): Active
